Source: PubChem (several laboratories)
Shown are actives, neighbours in structure and some others; about 6.8% of the full set was active somewhere.
ALR H2O2 inh – human ALR oxidase inhibition via reduced H2O2. P55789. purified ALR, DTT oxidation, H2O2 HRP-luminol luminescence. inhibition, % (no concentration beside the values). actives 3.8% (n = 290,000). AID 485317;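 active means mean replicate inhibition above about 79%, with every replicate also reaching it, limit read from the data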
Target sequence (P55789 whole entry, looked up): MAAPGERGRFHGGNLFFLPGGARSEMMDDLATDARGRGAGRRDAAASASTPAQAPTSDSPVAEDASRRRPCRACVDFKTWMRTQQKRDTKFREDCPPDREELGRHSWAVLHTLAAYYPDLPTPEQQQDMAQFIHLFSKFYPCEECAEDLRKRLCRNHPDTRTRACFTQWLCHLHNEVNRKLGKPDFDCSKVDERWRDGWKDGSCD
AI-2 QS modul – modulates the Vibrio harveyi AI-2 quorum sensing system | actives 0.4% (n = 300,000) | AID 2094 | activity change, % at 7.5 µM | Vibrio harveyi JMH597 AI-2 luminescence/OD600 ratio, 9 h; hits give low values; strain lacks LuxN and CqsS sensors; 0 = neutral-control median; in the data active means activity change below about -75%, passing the limit was not always enough;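 further: luminescence divided by OD600 gain over 9 h not by final OD600 alone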
HSF1 inh – HSF1 inhibition | activity change, negative = inhibition, % at 7.5 µM (by protocol) | actives 0.77% (n = 300,000) | NIH3T3-HGL HSE-luciferase, MG132-induced, luminescence 8 h; hits give low values;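 active means more than half of replicate wells show activity change below -50%, luminescence cut by over half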;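 further: luciferase reports HSF-1 transcriptional activity via heat shock element; 0% = median of DMSO wells and -100% = zero luminescence signal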
PHOSPHO1 inh – PHOSPHO1 (human) inhibition; Q8TCT1; recombinant PHOSPHO1, absorbance phosphatase assay; inhibition, % at 13.3 µM; actives 1.1% (n = 290,000); in the data active means inhibition above about 60%
Target sequence (Q8TCT1 whole entry, looked up): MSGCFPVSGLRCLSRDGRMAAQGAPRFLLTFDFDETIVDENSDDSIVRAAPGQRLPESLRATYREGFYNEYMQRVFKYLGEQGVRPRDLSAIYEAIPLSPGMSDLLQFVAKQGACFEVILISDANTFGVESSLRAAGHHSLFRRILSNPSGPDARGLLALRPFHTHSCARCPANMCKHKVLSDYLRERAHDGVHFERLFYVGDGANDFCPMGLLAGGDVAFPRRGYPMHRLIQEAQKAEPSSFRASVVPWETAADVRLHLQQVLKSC
HSF-1 act – increases HSF-1 driven luciferase reporter signal; NIH3T3-HGL HSF-1 luciferase reporter, MG132, 8 h; 100% = twice DMSO control signal; activation, % at 9 µM; actives 1.7% (n = 300,000); AID 504408;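 active means mean replicate activation of at least 50% with a set share of replicates each reaching 50%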;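 further: 0% = median of the neutral control wells and 100% = twice that signal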
HCV core dimer – blocks dimerization of HCV core protein | AID 1899 | actives 0.33% (n = 300,000) | TR-FRET GST/Flag-core106 dimerization, 1536-well | inhibition, % at 5 µM;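 active means inhibition above the mean of all tested compounds plus 3 SD, set per screening campaign, cut at about 45% in these data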
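System: GST/Flag-tagged HCV core106 proteins. Incubation: compound-protein-antibody incubation 4 h at 22.5 °C. Technique: HTRF with 340 nm excitation, 617/671 nm emission. Medium: KF-containing HEPES buffer, pH 7.45, DTT, CHAPS, BSA. Read-out: inhibition (%) from 671 over 617 nm ratio. Also added: Eu(K)-anti-GST 90 ng/mL plus XL665-anti-Flag 1 µg/mL.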
Active calls of the source: *; ? = inconclusive; . = not tested or not shown.

SMILES	ALR H2O2 inh	AI-2 QS modul	HSF1 inh	PHOSPHO1 inh	HSF-1 act	HCV core dimer
CN(C1CCCCC1)C(CNS(=O)(=O)c1ccc(Cl)cc1)c1ccccc1 (stereo not given)	-1	-4	5	-1	0	-3
COc1ccc(NC(=O)CN(C)C(=O)c2ccccc2Sc2ncnc3sc(C)c(C)c23)cc1	1	-1	-6	.	14	0
Nc1cccc(Nc2ncnc3ccccc23)c1	99*	14	3	8	-12	5
CCOc1ccc(NCc2nnc(SCC(=O)Nc3nc(-c4ccccc4)cs3)n2-c2ccccc2)cc1	-31	34	-67*	-41	-68	31
CCN(CC(=O)Nc1ccc(OC)cc1)CC(=O)Nc1cccc(C#N)c1	-3	10	12	10	30	-11
O=c1[nH]c(=O)c2nnc(N/N=C\c3ccc(O)cc3)nc2[nH]1	99*	11	-1	-15	-4	-3
COC(=O)c1nn(-c2ccc3c(c2)CCN3C(C)=O)cc1O	52	1	-58*	41	-61	5
O=C(O)COc1ccc(Oc2ccccc2)cc1	-4	63	-7	-15	-13	-2
CN(CCC#N)c1ccc(/C=C(\C#N)c2ccccn2)cc1	-17	18	1	-6	31	-9
O=C(NC1CCCC1)C(c1ccncc1)N(Cc1ccccc1)C(=O)c1ccc(-c2ccccc2)[nH]1 (stereo not given)	0	5	44	-15	73*	22
Cc1cc(C)n2nc3nc(N4CCCC4)nc(-c4ccccc4)c3c2n1	-1	19	2	-1	7	48*
O=C1NC(=S)S/C1=C\c1ccc(SCc2ccccc2)o1	-1	.	.	-2	.	2
O=C(COc1ccc2ccc(=O)oc2c1)Nc1c(Cl)cccc1C(F)(F)F	-5	5	-4	33	-14	5
NCCSc1c(-c2ccc(Cl)cc2)[nH]c2ccccc12	-7	-10	-2	24	-7	-11
C[N+]1(C2CCC3CCCC2C3O)CCCC1 (stereo not given)	-2	15	0	-12	-3	0
O=c1c2cc(Cl)ccc2nc(-c2ccc([N+](=O)[O-])cc2)n1O	-7	-83*	1	30	14	-25
Cc1ccc(NC(=O)c2cc(-c3ccco3)on2)cc1C	8	30	39	18	55*	10
Cc1ccc(C)c(NC2=C(Cl)C(=O)OC2OC(=O)c2ccco2)c1 (stereo not given)	27	15	17	-9	30	-3
COCCCNc1nc2nonc2nc1N1CCC(C(C)N2CCOCC2)CC1 (stereo not given)	-9	7	0	70*	-4	-4
COc1ccc(-c2nc(CS(=O)CC(=O)NCCCN3CCCC3)c(C)o2)cc1OC (stereo not given)	99*	18	0	16	2	-6
COc1cc(Cl)ccc1OCc1cc(C(=O)N(C)Cc2cccc3cnccc23)no1	-6	26	22	18	2	7
Cc1nonc1C(=O)N1CCCC(N2CCN(c3ccc(F)cc3)CC2)C1 (stereo not given)	98*	22	-6	47	-4	.
C=CCn1c(COc2ccc(F)cc2)nnc1SCC(=O)NC(=O)NCc1ccco1	-6	14	13	93*	9	16
CCN(CC)c1ccc2cc(C=O)c(=O)oc2c1	16	2	-1	-3	10	0
O=[N+]([O-])c1cccnc1NCCNc1ncc(C(F)(F)F)cc1Cl	-11	26	62	-23	85*	-9
SMILES	ALR H2O2 inh	AI-2 QS modul	HSF1 inh	PHOSPHO1 inh	HSF-1 act	HCV core dimer
O=C(Nc1ccccc1C(=O)O)c1cccc(NS(=O)(=O)c2ccc(Br)cc2)c1	13	24	-1	10	-19	12
CCn1c(SCC(=O)c2cc(C)n(C)c2C)nnc1-c1ccccc1	3	12	-10	62*	-23	1
CCc1ccc(-c2csc3ncn(CC(=O)NCc4ccco4)c(=O)c23)cc1	1	10	2	-6	5	5
Nc1ccc2nc(N3CCOCC3)sc2c1	99*	14	-2	40	2	-7
O=C(CSc1nc2[nH]c(=O)cc(O)c2s1)Nc1cc(Cl)cc(Cl)c1	99*	10	-3	2	12	9
C=CCNC(=S)NNC(=O)c1cc(O)ccc1O	99*	4	1	8	-6	-6
COc1ccc(-c2nnc(SCC(=O)Nc3cc(C)on3)n2N)cc1OC	-6	49	-4	75*	9	9
CCOc1cc(C2Nc3ccccc3NC3=C2C(=O)CC(C)(C)C3)ccc1O (stereo not given)	90*	31	-5	24	3	1
CCN1CCCC1CNc1ccc(S(C)(=O)=O)cc1[N+](=O)[O-] (stereo not given)	-10	14	-10	32	-5	7
Clc1cccc(/C=N/Nc2nnc(Cl)c3ccccc23)c1	2	15	50	11	57*	-3
C/C(=N\NC(=O)c1nn(C)c(C)c1Br)c1cccc(NC(=O)c2ccoc2C)c1	-4	33	24	2	?	-1
COc1ccc(C(=O)OCCNC(=O)c2ccncc2)cc1OC	.	30	6	-10	-8	-1
Cc1cc(C(F)F)nn1CC(=O)NC1C(=O)N2C(C(=O)O)=C(CSc3nnnn3C)CSC12 (stereo not given)	-1	11	-4	11	-8	-3
Cc1ccc(S(=O)(=O)NNC(=O)c2sc3nc(C)cc(C)c3c2-n2cccc2)cc1	.	14	30	29	73*	10
O=S(=O)(c1ccccc1Br)N1CCN(c2ncccn2)CC1	.	-3	1	13	12	1
CCOCCCN1CN(Cc2ccco2)CNC1=S	-16	52	1	-12	4	0
Cn1c(-c2ccc(F)cc2)cnc1NCc1ccc(C#N)cc1	33	33	-3	30	7	-1
Cc1ccc(Br)cc1S(=O)(=O)N1CCN(c2ccccc2)CC1	0	10	6	17	6	3
O=C(NCC1CCCN1S(=O)(=O)c1cccs1)c1ccccc1F (stereo not given)	-2	17	0	.	-3	1
CCCCc1nn2c(N)c(/C=C3\C=Nc4ccccc43)c(=O)nc2s1	38	33	2	-6	19	7
COc1ccc(N(C)S(=O)(=O)c2ccc(C)cc2)c([N+](=O)[O-])c1	0	20	3	6	1	3
CC1CC(=O)c2c(cc3c(-c4c(O)cc(O)c5c(O)c6c(cc45)OC(C)CC6=O)c(O)cc(O)c3c2O)O1 (stereo not given)	51	-82*	-3	-64	-5	-20
